Measurements taken from ChEMBL document CHEMBL1134405 (J Med Chem, 2001).
Blank lines part the entries; values can stand above or below the compound they belong to. Active and inactive are the calls of the source. No cut-off for these calls is given here. Peptide text beside a SMILES is read from it.

Assays:
[1] = pA2 value, a dose-response plot was obtained by determining the response when the concentration of glucagon was varied while the concentration was kept same.
[2] = target: T1, Glucagon receptor (Rattus norvegicus, UniProt P30082); experiment: Compound was evaluated for its ability to displace radiolabeled glucagon
T1 sequence (P30082 whole entry): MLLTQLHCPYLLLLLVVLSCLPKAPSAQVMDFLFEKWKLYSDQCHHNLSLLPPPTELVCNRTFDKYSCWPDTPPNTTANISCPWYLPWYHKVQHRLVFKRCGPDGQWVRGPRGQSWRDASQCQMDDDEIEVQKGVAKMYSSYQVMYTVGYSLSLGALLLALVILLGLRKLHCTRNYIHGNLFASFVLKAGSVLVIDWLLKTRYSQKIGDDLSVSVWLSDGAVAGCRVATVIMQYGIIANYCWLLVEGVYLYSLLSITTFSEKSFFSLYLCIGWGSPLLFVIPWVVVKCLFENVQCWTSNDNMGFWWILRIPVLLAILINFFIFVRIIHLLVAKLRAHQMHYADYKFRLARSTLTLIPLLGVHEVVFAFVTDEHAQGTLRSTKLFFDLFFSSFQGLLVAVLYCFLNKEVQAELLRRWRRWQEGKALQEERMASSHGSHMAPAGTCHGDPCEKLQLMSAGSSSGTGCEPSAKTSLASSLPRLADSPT
In short: (§1)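 Incubation 10 min at 30 °C, then ice cooling and filtration on 0.45 μm cellulose acetate, gamma counting. Nonspecific binding taken with 1024 nM unlabeled peptide and subtracted. Read as % inhibition of specific binding. Triplicates, repeated twice.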

[3] = target: Glucagon receptor (Rattus norvegicus) (UniProt P30082); experiment: Relative binding by measuring competition for glucagon receptor between [125]glucagon and the compound.; in short: as §1
Chain of Glucagon receptor (Rattus norvegicus) (P30082 whole entry): as above

[4] = target: T2, Adenylate cyclase (Rattus norvegicus) (UniProt D4A3N4+P26770+Q04400+P26769+Q03343+P40146+Q8CFM9+P21932); experiment: Relative potency was evaluated by measuring potency for conversion of [alpha-32P]ATP to cyclic 3',5'-AMP relative to glucagon; assay type: protein assay
[5] = target: T1, Glucagon receptor; experiment: IC50 value was expressed for inhibition of [125]glucagon specific binding.; in short: as §1
[6] = target: T1, Glucagon receptor; experiment: IC50 value was expressed as inhibition of [125]glucagon specific binding.; in short: as §1
[7] = A dose-response plot was obtained by determining the response when the concentration of glucagon was varied while the concentration was kept same.
[8] = target: T2, Adenylate cyclase (Rattus norvegicus); experiment: Adenylate cyclase stimulation; Inactive up to 100 uM.; assay type: protein assay
[9] = target: T2, Adenylate cyclase (Rattus norvegicus); experiment: Maximum stimulation of adenylate cyclase.; assay type: protein assay
[10] = target: Glucagon receptor (Rattus norvegicus) (UniProt P30082); experiment: Compound was evaluated for its ability to displace radiolabeled glucagon (inactive up to 100 uM); in short: as §1
[11] = target: Adenylate cyclase; experiment: Adenylate cyclase activity of the compound, expressed as effective concentration; assay type: protein assay
In short: (§2)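 Rat liver plasma membranes (male Sprague–Dawley, 200–250 g; sucrose-gradient purified), 35 μg protein in 0.1 mL with 1 mM [α-32P]ATP, 5 mM MgCl2, GTP, 1 mM EDTA, 1 mM cAMP plus [3H]cAMP tracer, 25 mM Tris pH 7.5, 0.4% BSA, phosphocreatine/creatine kinase regeneration. Labeled cAMP isolated by sequential Dowex and alumina chromatography.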

[12] = target: Adenylate cyclase; experiment: Effective concentration required for 50% conversion of [alpha-32P]ATP to cyclic 3',5'-AMP.; assay type: protein assay; in short: as §2
[13] = target: T2, Adenylate cyclase (Rattus norvegicus); experiment: Adenylate cyclase activity of the compound, evaluated for the percentage maximum stimulation; assay type: protein assay; in short: as §2
[14] = target: Glucagon receptor (Rattus norvegicus) (UniProt P30082); experiment: Relative binding was evaluated by measuring competition for glucagon receptor between [125I]glucagon and the compound.
[15] = target: T2, Adenylate cyclase (Rattus norvegicus); experiment: Adenylate cyclase activity of the compound, expressed as effective concentration (inactive up to 100 uM); assay type: protein assay
In short: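 Adenylate cyclase in rat liver plasma membranes (35 μg protein), in 0.1 mL of 1 mM [α-32P]ATP, 5 mM MgCl2, […], 1 mM EDTA, 1 mM cAMP with [3H]cAMP tracer, 25 mM Tris pH 7.5, 0.4% BSA, plus a phosphocreatine/creatine phosphokinase regenerating system. [32P]cAMP isolated on Dowex and alumina columns.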

Compound: CC(C)C[C@H](NC(=O)[C@H](Cc1ccc(O)cc1)NC(=O)[C@H](CCCCN)NC(=O)[C@H](CO)NC(=O)[C@H](Cc1ccc(O)cc1)NC(=O)[C@H](CC(=O)O)NC(=O)[C@H](CO)NC(=O)[C@@H](NC(=O)[C@H](Cc1ccccc1)NC(=O)[C@@H](NC(=O)CNC(=O)[C@H](CCC(N)=O)NC(=O)[C@H](CO)NC(=O)[C@@H](N)Cc1c[nH]cn1)[C@@H](C)O)[C@@H](C)O)C(=O)N[C@@H](CC(=O)O)C(=O)O
Relative binding [3]: < 0.0001%
Relative potency [4]: < 0.0001%

Compound: CC(C)C[C@H](NC(=O)[C@H](Cc1ccc(O)cc1)NC(=O)[C@H](CCCCN)NC(=O)[C@H](CO)NC(=O)[C@H](Cc1ccc(O)cc1)NC(=O)[C@H](CC(=O)O)NC(=O)[C@H](CO)NC(=O)[C@@H](NC(=O)[C@H](Cc1ccccc1)NC(=O)[C@@H](NC(=O)CNC(=O)[C@H](CCC(N)=O)NC(=O)[C@H](CO)NC(=O)[C@@H](N)Cc1c[nH]cn1)[C@@H](C)O)[C@@H](C)O)C(=O)N[C@@H](CC(N)=O)C(=O)N[C@@H](CO)C(=O)N[C@@H](CCCN=C(N)N)C(=O)O
Relative binding [3]: 0.0001%
Relative potency [4]: 0.0001%

Compound: Ac-FTSDYSKYLDSRRAQDFVQWLMNT-NH2
IC50 [6]: 31 nM
pA2 [7]: 6.57

Compound: GLUCAGON [listing 1 of 2 here]
EC50 [11]: 5.9 nM
EC50 [12]: 8 nM

Compound: GLUCAGON [listing 2 of 2 here]
Max stimulation [13]: 100%
Relative binding [3]: 100%

Compound: H-DSRRAQDFVQWL-NH2
IA [8]: Inactive up to 100 uM
IA [10]: Inactive up to 100 uM
Max stimulation [9]: 0%
Relative binding [3]: 0%

Compound: H-HSQGTFTSDYS-NH2
IA [10]: Inactive up to 100 uM
Max stimulation [9]: 0%
Relative binding [3]: 0%
IA [15]: Inactive up to 100 uM

Compound: H-TFTSDYSKYLDS-NH2
IA [10]: Inactive up to 100 uM
Max stimulation [9]: 0%
Relative binding [3]: 0%
IA [15]: Inactive up to 100 uM

Compound: H-YSKYLDSRRAQ-NH2
IA [8]: Inactive up to 100 uM
IA [10]: Inactive up to 100 uM
Max stimulation [9]: 0%
Relative binding [3]: 0%

More lines, main results first:

IC50 [2]: 3.75 nM
Compound: CSCC[C@H](NC(=O)[C@H](CC(C)C)NC(=O)[C@H](Cc1c[nH]c2ccccc12)NC(=O)[C@H](CCC(N)=O)NC(=O)[C@@H](NC(=O)[C@H](Cc1ccccc1)NC(=O)[C@H](CC(=O)O)NC(=O)[C@H](CCC(N)=O)NC(=O)[C@H](C)NC(=O)[C@H](CCCN=C(N)N)NC(=O)[C@H](CCCN=C(N)N)NC(=O)[C@H](CO)NC(=O)[C@H](CC(=O)O)NC(=O)[C@H](CC(C)C)NC(=O)[C@H](Cc1ccc(O)cc1)NC(=O)[C@H](CCCCN)NC(=O)[C@H](CO)NC(=O)[C@H](Cc1ccc(O)cc1)NC(=O)[C@H](CCC(=O)O)NC(=O)[C@H](CO)NC(=O)[C@@H](NC(=O)[C@H](Cc1ccccc1)NC(=O)[C@@H](NC(=O)CNC(=O)[C@H](CCC(N)=O)NC(=O)[C@@H](N)CO)[C@@H](C)O)[C@@H](C)O)C(C)C)C(=O)N[C@@H](CC(N)=O)C(=O)N[C@H](C(N)=O)[C@@H](C)O
pA2 [1]: 7.25

Relative binding [3]: 0.0002%
Relative potency [4]: 0.0002%
Compound: CC(C)C[C@H](NC(=O)[C@H](Cc1ccc(O)cc1)NC(=O)[C@H](CCCCN)NC(=O)[C@H](CO)NC(=O)[C@H](Cc1ccc(O)cc1)NC(=O)[C@H](CC(=O)O)NC(=O)[C@H](CO)NC(=O)[C@@H](NC(=O)[C@H](Cc1ccccc1)NC(=O)[C@@H](NC(=O)CNC(=O)[C@H](CCC(N)=O)NC(=O)[C@H](CO)NC(=O)[C@@H](N)Cc1c[nH]cn1)[C@@H](C)O)[C@@H](C)O)C(=O)N[C@@H](CC(=O)O)C(=O)N[C@@H](CO)C(=O)N[C@@H](CCCN=C(N)N)C(=O)N[C@@H](CCCN=C(N)N)C(=O)N[C@@H](C)C(=O)N[C@@H](CCC(N)=O)C(=O)N[C@@H](CC(=O)O)C(=O)N[C@@H](Cc1ccccc1)C(=O)N[C@H](C(=O)N[C@@H](CCC(N)=O)C(=O)O)C(C)C

IC50 [5]: 781 nM
Compound: CSCC[C@H](NC(=O)[C@H](CC(C)C)NC(=O)[C@H](Cc1c[nH]c2ccccc12)NC(=O)[C@H](CCC(N)=O)NC(=O)[C@@H](NC(=O)[C@H](Cc1ccccc1)NC(=O)[C@H](CC(=O)O)NC(=O)[C@H](CCC(N)=O)NC(=O)[C@H](C)NC(=O)[C@H](CCCN=C(N)N)NC(=O)[C@H](CCCN=C(N)N)NC(=O)[C@H](CO)NC(=O)[C@H](CC(=O)O)NC(=O)[C@H](CC(C)C)NC(=O)[C@H](Cc1ccc2ccccc2c1)NC(=O)[C@H](CCCCN)NC(=O)[C@H](CO)NC(=O)[C@H](Cc1ccc(O)cc1)NC(=O)CCCc1ccccc1)C(C)C)C(=O)N[C@@H](CC(N)=O)C(=O)N[C@H](C(N)=O)[C@@H](C)O (HELM PEPTIDE1{[O=C(CCCc1ccccc1)[*:2]].Y.S.K.[O=C([C@H](Cc1ccc2ccccc2c1)N[*:1])[*:2]].L.D.S.R.R.A.Q.D.F.V.Q.W.L.M.N.T.[am]}$$$$V2.0)
pA2 [1]: 6.7

IC50 [6]: 249 nM
Compound: CSCC[C@H](NC(=O)[C@H](CC(C)C)NC(=O)[C@H](Cc1c[nH]c2ccccc12)NC(=O)[C@H](CCC(N)=O)NC(=O)[C@@H](NC(=O)[C@H](Cc1ccccc1)NC(=O)[C@H](CC(=O)O)NC(=O)[C@H](CCC(N)=O)NC(=O)[C@H](C)NC(=O)[C@H](CCCN=C(N)N)NC(=O)[C@H](CCCN=C(N)N)NC(=O)[C@H](CO)NC(=O)[C@H](CC(=O)O)NC(=O)[C@H](CC(C)C)NC(=O)[C@H](Cc1ccc(O)cc1)NC(=O)[C@H](CCCCN)NC(=O)[C@H](CO)NC(=O)[C@H](Cc1ccc(O)cc1)NC(=O)Cc1ccccc1)C(C)C)C(=O)N[C@@H](CC(N)=O)C(=O)N[C@H](C(N)=O)[C@@H](C)O (HELM PEPTIDE1{[O=C(Cc1ccccc1)[*:2]].Y.S.K.Y.L.D.S.R.R.A.Q.D.F.V.Q.W.L.M.N.T.[am]}$$$$V2.0)
pA2 [7]: 7.37

IA [8]: Inactive up to 100 uM
Max stimulation [9]: 0%
Relative binding [3]: 0.19%
Compound: CSCC[C@H](NC(=O)[C@H](CC(C)C)NC(=O)[C@H](Cc1c[nH]c2ccccc12)NC(=O)[C@H](CCC(N)=O)NC(=O)[C@@H](NC(=O)[C@H](Cc1ccccc1)NC(=O)[C@H](CC(=O)O)NC(=O)[C@H](CCC(N)=O)NC(=O)[C@H](C)NC(=O)[C@H](CCCN=C(N)N)NC(=O)[C@H](CCCN=C(N)N)NC(=O)[C@H](CO)NC(=O)[C@H](CC(=O)O)NC(=O)[C@H](CC(C)C)NC(=O)[C@H](Cc1ccc2ccccc2c1)NC(=O)[C@H](CCCCN)NC(=O)[C@H](CO)NC(=O)[C@H](Cc1ccc2ccccc2c1)NC(C)=O)C(C)C)C(=O)N[C@@H](CC(N)=O)C(=O)N[C@H](C(N)=O)[C@@H](C)O (HELM PEPTIDE1{[ac].[O=C([C@H](Cc1ccc2ccccc2c1)N[*:1])[*:2]].S.K.[O=C([C@H](Cc1ccc2ccccc2c1)N[*:1])[*:2]].L.D.S.R.R.A.Q.D.F.V.Q.W.L.M.N.T.[am]}$$$$V2.0)
pA2 [7]: 6.87

IA [8]: Inactive up to 100 uM
IA [10]: Inactive up to 100 uM
Max stimulation [9]: 0%
Relative binding [3]: 0%
Compound: Ac-FTSDYSKYL-NH2

Relative binding [14]: < 0.0001%
Relative potency [4]: < 0.0001%
Compound: H-HSQGTF-OH

IC50 [2]: 48 nM
Compound: H-SQGTTSEYSKYLDSRRAQDFVQWLMNT-NH2
pA2 [1]: 8.2
